Cytotoxicity data for 71 compounds are collected here from ChEMBL document CHEMBL4513216, “Probing the Open Global Health Chemical Diversity Library for Multistage-Active Starting Points for Next-Generation Antimalarials” (ACS Infect Dis, 2020).

Structures are written as SMILES.

The data set is described as follows: Toxicity liver stage against HepG2, at 10uM. In kind it is cell-based. More on the design: test concentration 10 uM, cell line HepG2-A16-CD81EGFP. The note with it: human, HepG2-A16-CD81EGFP cells; read-out: INHIBITION
Summed up: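 Uninfected HepG2-A16-CD81EGFP cells, 3 × 10^3 per well, 1536-well, plated on prespotted compound at 10 μM final, parasite-free screening media added to match infected plates; puromycin 10 μM positive, DMSO 0.5% negative; run in parallel with 48 h PbLuc assay at 37 °C, 5% CO2; viability by CellTiter-Glo luminescence, normalized to controls.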
In the case of `Cn1cc(C2CCCN2Cc2csc(C3CCCC3)n2)cn1` (stereo unspecified), the cytotoxicity at 10 µM is 8.3%. Take `O=C(Nc1nc2c(s1)CN(S(=O)(=O)C1CC1)CC2)C1CC1`: the cytotoxicity at 10 µM is -0.849%.

In the case of `COCCN1CCC(NC(=O)C(C)C)CC1`, the cytotoxicity at 10 µM was -2.45%.

Regarding `COc1ccc(NC(=O)c2cc3c([nH]c2=O)CCCC3=O)c(OC)c1`, the cytotoxicity at 10 µM was -0.0455%. As for `Cc1ccc(C(=O)Nc2cc(C(C)C)n[nH]2)cn1`, the cytotoxicity at 10 µM amounted to 55.8%. The figure for `CO[C@@H]1CCN(Cc2cnn(C)c2)[C@@H]2CN(Cc3cccnc3)C[C@@H]21` is 8.47%; for `O=S(=O)(CCc1ccccc1)Cc1nc(C2CC2)no1` it is 1.03%; for `CN1CCN2CCN(Cc3cc(=O)n4c5c(cccc35)CCC4)CC2C1` (stereo unspecified) it is 9.05%. Take `Cc1ccc(NC(=O)c2n[nH]c(-n3cnnc3)n2)cc1`: the cytotoxicity at 10 µM was determined as 6.33%. The figure for `O=C1[C@@H]2CN(c3ncccc3Cl)C[C@]2(C(=O)O)CN1CC1CC1` is 1.04%. Next, `Cc1nc(N2CCC(C)CC2)ncc1-c1cc(O)nc(N2CCCC2)n1`: 9.82%; `COc1ccccc1OCCNS(=O)(=O)N1CCOCC1`: 9.37%. Consider `CCN(CC)Cc1cc(C(=O)N2CCC3(CC2)NCCNC3=O)c(C)o1`, for which the cytotoxicity at 10 µM was determined as 4.01%. On to `O=c1cc(N2CCNCC2)cnn1CCCn1cccn1`, for which the cytotoxicity at 10 µM was -48%.

With `CCN(Cc1cnn(C)c1)C(=O)c1ccccc1O`, the cytotoxicity at 10 µM turned out to be 1.89%. With `Cc1cc(Nc2ccc3c(c2)CC(=O)N3)nc(C(C)C)n1`, the cytotoxicity at 10 µM amounted to 3.67%. For `Cn1ccc(C(=O)N2C[C@H]3CCC[C@@]3(COCc3cccnc3)C2)n1`, the cytotoxicity at 10 µM stood at 6.87%. For the compound `COCCNC(=O)[C@H]1C[C@@H]2CCN(CCc3ccccc3)C[C@H]2O1`, the cytotoxicity at 10 µM was -70.3%. Take `O=C(C1CCC1)N1C[C@@H]2CCN(c3cccnc3)C[C@@H]2C1`: the cytotoxicity at 10 µM was -2.13%.

In the case of `CN1CCCC(c2n[nH]c3ncccc23)C1` (stereo unspecified), the cytotoxicity at 10 µM is -3.35%. Next, `CCn1nc(C)c2ncnc(N(C)C)c21`: 3.18%; `O=C1CN(c2ccc(CNC(=O)c3cccnc3O)cc2F)CCN1`: 5.04%; `c1ccc(CN2CCC3(CC2)CN(c2ccccn2)CCO3)nc1`: -6.38%. Consider `CC(CNC(=O)c1cc(-n2cccn2)ccn1)Cn1ccnc1` (stereo unspecified), for which the cytotoxicity at 10 µM was -3.43%.

Regarding `CCOc1ncccc1NC(=O)c1cc(C)c(C)s1`, the cytotoxicity at 10 µM is -2.96%.

For the compound `CC(C)C(C)NC(=O)CN1CCSCC1` (stereo unspecified), the cytotoxicity at 10 µM is -0.662%. Turning to `NC(=O)c1cn[nH]c1C1CCCN1C(=O)c1ccccc1` (stereo unspecified), the cytotoxicity at 10 µM came out at 0.00505%. In the case of `COc1ccccc1OCc1cc(C(=O)N2CC=CC2C(C)C)n[nH]1` (stereo unspecified), the cytotoxicity at 10 µM is -2.72%. In the case of `O=C(N1CCN(CCO)CC1)C1(O)Cc2ccccc2C1`, the cytotoxicity at 10 µM is -2.92%. Next, `COC(=O)N1CCc2ccccc2C1C(=O)NCc1nc(C)no1` (stereo unspecified): 3.88%; `NC(=O)C1CCN(CC(=O)N2CCCC2c2ccsc2)CC1` (stereo unspecified): -11.4%. As for `Cc1nc(C2CCCN2CC(=O)N2CCCc3ccccc32)no1` (stereo unspecified), the cytotoxicity at 10 µM was -8.7%. As to `O=C(NC[C@H]1OC[C@@H]2CN(Cc3ccco3)CC[C@@H]21)c1cccnc1`, the cytotoxicity at 10 µM was -141%. The figure for `COc1cc(-c2cc(=O)[nH]cn2)cc(OC)c1OC` is -12.5%; for `COCCC(=O)Nc1cc(CC(C)(C)C)n[nH]1` it is 3.97%; for `O=S1(=O)CCN(Cc2cccnc2)[C@H]2CCN(c3ncccn3)CC[C@H]21` it is -11.2%. In the case of `NCC1(c2cccc(C(F)(F)F)c2)CCOCC1`, the cytotoxicity at 10 µM is -11.1%.

As for `CN(C)c1cc(C(=O)NCC2(c3cccc(F)c3)CCOCC2)ccn1`, the cytotoxicity at 10 µM is 8.8%.

Regarding `O=C(c1ccco1)N1CCC2(CCC(=O)N2Cc2cccc(F)c2)CC1`, the cytotoxicity at 10 µM came to 2.84%. In the case of `CC(C)Cc1cc(CNC(=O)c2cccc3c2NCCC3)no1`, the cytotoxicity at 10 µM is -50.7%. Regarding `CCN(CCc1nc2cc(C)ccc2[nH]1)C(=O)[C@@H](N)CCSC`, the cytotoxicity at 10 µM is -9.28%. As for `CCC(CN1CCOCC1)NC(=O)Cc1c(C)[nH]c2cc(C)cc(C)c12` (stereo unspecified), the cytotoxicity at 10 µM worked out at 19.6%. The figure for `CN1C[C@@H]2CN(C(=O)NCc3ccccc3)CCC[C@]2(C(=O)O)C1` is 9.55%; for `O=C(NCc1nc(C2CCCCC2)no1)C1CC(=O)N(C2CC2)C1` (stereo unspecified) it is 1.5%; for `COC(C)(C)CC(C)NC(=O)NC1CCN(Cc2ccccn2)CC1` (stereo unspecified) it is 4.83%. Regarding `COc1cccc2c1OCC(CNC(=O)CNC(N)=O)C2` (stereo unspecified), the cytotoxicity at 10 µM is -2.93%. In the case of `FC(F)CNc1cnc(C2CCCN2)cn1` (stereo unspecified), the cytotoxicity at 10 µM was determined as 0.865%. In the case of `COCCC(=O)N1CCC(C(=O)c2cc(C)cnc2N)CC1`, the cytotoxicity at 10 µM is -27.7%. For the compound `CN(C(=O)NCc1nccn1Cc1ccccc1)C1CC1`, the cytotoxicity at 10 µM was -2.22%. `CCC1CN(C(=O)c2cccc(O)c2)CCC(=O)N1Cc1ccccc1` (stereo unspecified): the cytotoxicity at 10 µM stood at 6.78%. Regarding `COCCNc1ccc(CC2CCCN(C3CCCC3)C2)nn1` (stereo unspecified), the cytotoxicity at 10 µM stood at 3.07%. The figure for `COc1ccc(S(=O)(=O)N2CCOC(Cn3ccnc3)C2)cc1` (stereo unspecified) is 7.25%; for `CN(C)c1ncnc2c1CCN(CC1CCOCC1)CC2` it is -69.6%; for `CN(C1CCc2ccccc2C1)S(C)(=O)=O` (stereo unspecified) it is -3.78%. The figure for `CC(=O)N1CCOC2(CCN(C(=O)C3CC3)CC2)C1` is -106%. Consider `Cc1cc(C)n(CC2CN(Cc3noc(C)n3)CCO2)n1` (stereo unspecified), for which the cytotoxicity at 10 µM turned out to be 0.305%. With `Fc1ccc(CN2C[C@@H](OCc3ccccn3)[C@H]3COC[C@H]32)cc1`, the cytotoxicity at 10 µM is -98.9%. Consider `CN1CCN(c2ccc(Cl)cc2NC(=O)c2ccco2)CC1`, for which the cytotoxicity at 10 µM is -2.14%.

For `Cc1nc2ccnn2c(C)c1CCC(=O)N1CCC(C(N)=O)CC1`, the cytotoxicity at 10 µM is -9.26%.

Consider `Cc1csc([C@@H]2C[C@@H]3CCN(Cc4cc(C)on4)C[C@H]3O2)n1`, for which the cytotoxicity at 10 µM is -106%. With `CNC(=O)C1CCC2(CCNCC2)C1` (stereo unspecified), the cytotoxicity at 10 µM was found to be 6.41%. As for `Cc1cc(NC(=O)CN2CCCC2c2noc(C3CC3)n2)n(C)n1` (stereo unspecified), the cytotoxicity at 10 µM was -1.16%. The figure for `CC1CCC(NC(=O)CNC2(c3ccc(F)cc3)CCOCC2)CC1` (stereo unspecified) is 7.79%. Next, `N[C@@H](Cc1ccccc1)c1nnc(S(=O)(=O)Cc2cccc(Cl)c2)o1`: 7.87%. Next, `COCC(=O)N[C@H](C)c1c(-c2ccc(OC)cc2)noc1C(=O)O`: 0.588%; `Cc1cnn(CCNCC(=O)N2CCN(c3ccccc3)CC2)c1`: -6.74%; `CCn1nc(C)c(CN(CCOC)C(=O)c2ccccc2N(C)C)c1C`: -1.14%. With `CN(Cc1nnc(C2CC2)o1)C1CCCN(c2cccnn2)C1` (stereo unspecified), the cytotoxicity at 10 µM is -10.7%. Next, `CN(CCc1ccccn1)C(=O)c1cn2c(n1)CNCC2`: -43.5%; `Cc1cccn2cc(CN3CCCC(c4noc(C5CC5)n4)C3)nc12` (stereo unspecified): 2.29%; `Cc1csc(C2CCCCN2C(=O)Cn2cncn2)n1` (stereo unspecified): -0.0679%.
